Rows were chosen to be rich in hits. Some 4% of all compounds tested hit in one or more screens of this group.
FGF22 binding – binders of human FGF22 protein, primary screen, FGF22 synaptogenesis inhibitor project, biophysical, thermal shift, single point; Fibroblast growth factor 22 (Homo sapiens), Q9HCT0; recombinant FGF22 thermal shift, SYPRO orange fluorescence; percent of sucrose octasulfate shift, DMSO zero; activity (Tm shift, normalised), % at 9.99 µM; 340,000 tested, 1.5% active; AID 651658, 2012;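 active = mean Tm shift, scaled 0 neutral to 100 positive control, at about 1.3% or above, every replicate too, limit read from the data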
Target sequence (Q9HCT0 whole entry, looked up): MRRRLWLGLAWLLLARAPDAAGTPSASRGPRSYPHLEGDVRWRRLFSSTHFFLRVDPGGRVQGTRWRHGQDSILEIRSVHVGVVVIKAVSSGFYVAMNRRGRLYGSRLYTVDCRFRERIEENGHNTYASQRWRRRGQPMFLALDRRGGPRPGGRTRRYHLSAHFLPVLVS
FN deposition inh – inhibitors of fibronectin matrix deposition, primary screen, AH1F cells, Alexa488-fibronectin fluorescence, plate reader; AH1F fibroblasts, overnight; inhibition, % at 12.6 µM; 350,000 tested, 0.086% active; AID 743247, 2014;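 active = mean inhibition across replicates of 30% or more, regardless of how many single replicates reach that level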;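 note: positive control wells lacked labelled fibronectin entirely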
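Schedule: 1 h cell adhesion before compound, then overnight fibronectin incubation; test system: AH1F fibroblast monolayer depositing Alexa488-labelled fibronectin into matrix; quantity: 10000 AH1F cells per well; probe or stimulus: fluorescent fibronectin at 24 nM final; signal: fluorescence, ex 485 nm, em 525 nm; evaluation: percent inhibition as loss of matrix-bound fibronectin fluorescence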
E-sel inducer – E-selectin induction in HUVECs, primary screen, imaging, HUVEC, immunofluorescence imaging, single point | AID 686992, 2013 | 260,000 tested, 0.37% active | normalized: neutral wells 0, TNF-alpha wells 100 | P16581 | activation, % at 7.58 µM;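 active = mean E-selectin-positive cell signal at least 10% of the positive control, reached in at least 60% of replicates, without over 20% cell loss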
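Assay system: HUVEC, human umbilical vein endothelial cells / Amount: 3,000 HUVEC/well / Controls: TNF-alpha positive control, DMSO neutral control / Compound dosing: single concentration / Medium: EGM-2 over gelatin coat / Evaluation: percent E-selectin-positive cells / Signal: immunofluorescence imaging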
Ecoli rRNA inh – reduced GFP signal of wild-type E. coli, primary screen, bacterial rRNA inhibitor project, GFP/RFP fluorescence, OD600, single point | E. coli WT GFP vs humanized-ribosome RFP mutants, 24 h; active compounds read low; DMSO median 0, no signal -100 | 350,000 tested, 1.6% active | GFP signal change (wild-type ribosome), % (no concentration beside the values);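 active = significant combined selectivity score with lowered wild-type GFP, culture density cut under 30%, mutant RFP and density less affected; inactive = any of these conditions unmet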
Statin myotox sup – suppressors of statin myotoxicity in C2C12 myotubes, primary screen, cell-based, single point, plate reader | C2C12 myotubes + simvastatin, ATP luminescence, 48 h; scaled: DMSO 0, geranylgeraniol control 100 | rescue of ATP level, % at 7.49 µM | 330,000 tested, 0.78% active | AID 602340, 2012;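 active = mean ATP rescue above about 67%, or every replicate alone reaching that limit, limit read from the data, passing the limit was not always enough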;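 note: myotubes were challenged with 10 µM simvastatin during compound exposure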
SIRT5 inh – SIRT5 desuccinylase inhibitors, primary screen, biochemical, fluorescence imaging, single point, set 5 | 330,000 tested, 1.1% active | inhibition, % at 15 µM | AID 652115, 2013 | NAD-dependent protein deacylase sirtuin-5, mitochondrial (Homo sapiens), Q9NXA8 | Purified SirT5, succinyl-peptide AMC, trypsin-coupled fluorescence; in the data active = inhibition above about 15%
Active calls of the source: *; nt = no result shown.

SMILES	FGF22 binding	FN deposition inh	E-sel inducer	Ecoli rRNA inh	Statin myotox sup	SIRT5 inh
Cc1noc(C)c1S(=O)(=O)Nc1ccc2c(c1)C(=O)N([C@@H](C)CO)C[C@@H](C)[C@H](CN(C)S(=O)(=O)c1cn(C)cn1)OCCCC[C@@H](C)O2	34*	2	nt	2	nt	-4
CSc1nsc(SCC(=O)N2CCCc3ccccc32)n1	nt	nt	nt	nt	92*	nt
Cc1ccc(S(=O)(=O)Nc2ccc3c(c2)C(=O)N([C@@H](C)CO)C[C@@H](C)[C@@H](CN(C)S(=O)(=O)c2ccc(Cl)cc2)OCCCC[C@@H](C)O3)cc1	0	-4	1	-2	nt	nt
C[C@@H]1CN([C@H](C)CO)C(=O)c2cccc(N(C)C)c2O[C@@H]1CN(C)S(=O)(=O)c1ccccc1	0	6	-2	1	-5	-1
CC(C)(C)OC(=O)NCc1ccc(CNC(=O)c2[nH]cnc2C(=O)Nc2ccccc2F)cc1	43*	-4	0	12	-13	nt
Cc1ccc2nc(SCc3nc4cc(Cl)ccc4c(=O)[nH]3)[nH]c2c1	43*	-6	nt	2	nt	0
CO[C@H]1CN(C)C(=O)c2ccc(NC(=O)C3CC3)cc2OC[C@H](C)N(Cc2cccc(F)c2)C[C@@H]1C	0	5	0	-1	nt	8
CC(C)CCn1nnnc1C(c1ccccc1)N1CCN(C)CC1 (stereo not given)	nt	nt	nt	nt	-15	nt
C[C@H](CO)N1C[C@H](C)[C@@H](CN(C)CC2CCCCC2)Oc2ccc(NC(=O)Nc3cccc4ccccc34)cc2C1=O	0	nt	1	0	96*	3
CCN(C(=O)COC(=O)/C=C/c1ccc(F)cc1)C1CCCCC1	0	-3	0	-7	nt	-2
COc1ccccc1-c1ccc2c(c1)O[C@H](CN(C)Cc1ccc3c(c1)OCO3)[C@H](C)CN([C@H](C)CO)S2(=O)=O	0	nt	nt	-3	-35	22*
COc1cccc(CNc2ccc3c(c2)ncn3C(C)C)c1OC	0	1	1	-21*	9	-1
Nc1nonc1-n1nnc(C(=O)N/N=C/c2cccc(Cl)c2)c1-c1cccs1	0	0	nt	-17*	72*	1
COc1ccc(N(CC(=O)NCc2ccco2)S(=O)(=O)c2ccccc2)cc1	43*	4	5	-1	nt	-5
O=C(O)CCNC(=O)c1ccc(NC(=O)C(c2ccccc2)c2ccccc2)cc1	0	-3	nt	-1	7	57*
Cc1ccc(-c2cc3nc(-c4ccccc4)cc(NCCCO)n3n2)cc1	0	7	1	8	6	nt
CCC(NC(=O)NCc1ccccc1)(C(F)(F)F)C(F)(F)F	0	4	nt	3	nt	30*
Cc1ccc(C(=O)NCC(=O)OCC(=O)NCC(F)(F)F)cc1	44*	-6	nt	12	nt	-1
Cc1ccc2c(c1)C(=O)C(=O)N2CCOc1ccccc1	0	3	0	-23*	-3	-5
C[C@@H]1CN([C@@H](C)CO)C(=O)c2cc(NC(=O)Nc3ccc4c(c3)OCO4)ccc2O[C@@H]1CN(C)C(=O)Nc1ccccc1	0	nt	0	0	17	nt
O=S(=O)(c1ccc(Cl)c(NC(=S)Nc2ccccc2N2CCOCC2)c1)N1CCOCC1	-1	4	0	11	nt	4
CN1CCN(C(=O)c2cc(Oc3c(F)c(F)c(F)c(F)c3F)cc(C(=O)N3CCN(C)CC3)c2)CC1	44*	-1	nt	10	nt	-1
Cc1ccc(S(=O)(=O)N(C)C[C@@H]2Oc3c(cccc3N(C)C)C(=O)N([C@H](C)CO)C[C@H]2C)cc1	-1	0	-14	-8	5	-3
O=C(CC1CC1)N1CC(=O)N2[C@@H](CO)[C@H](c3ccc(C#Cc4ccccc4)cc3)[C@@H]2C1	nt	nt	0	-35	nt	1

Assay outcomes deposited in PubChem by Broad Institute.
